Shown are actives, neighbours in structure and some others; about 2.3% of the full set was active somewhere.
OXTR ag = human OXTR agonists, primary screen, fluorescence, CHO-OTR cells, Fluo-8 calcium | Oxytocin receptor (Homo sapiens), P30559 | Fluo-8 calcium fluorescence; normalized: DMSO 0%, oxytocin 100% | activation, % at 3 µM | actives 0.32% (n = 320,000);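 active means activation above the mean of all tested compounds plus 3 SD, cutoff set per screening run, cut at about 20% in these data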;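 further: peak over basal fluorescence ratio from a 100 s FLIPR kinetic read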
OXTR potentiate = human OXTR potentiators, primary screen, fluorescence, CHO-OTR cells, Fluo-8 calcium. AID 2445, 2010. Fluo-8 calcium fluorescence, potentiator mode; 0% = oxytocin EC15, 100% = EC100. actives 0.061% (n = 320,000). activation, % at 3 µM;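 active means activation above that plate's cutoff, the mean activation of tested compounds plus 3 SD, cut at about 6.6% in these data, passing the limit was not always enough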
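Assay system: CHO cell line stably expressing human OTR | Also added: Oxytocin at about EC15, sub-maximal agonist stimulus | Times: Compound 6 min at room temperature before oxytocin, 100 s read | Measured by: Fluo-8 intracellular calcium fluorescence, ex 470-495, em 515-575 nm | Controls: EC15 oxytocin alone as 0%, 75 nM oxytocin as 100%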
V1R ag counter = agonists of human V1a receptor, primary screen, counter-screen for OXTR agonist project, fluorescence, CHO-V1R cells; actives 0.25% (n = 320,000); AID 2797, 2010; Fluo-8 calcium fluorescence, agonist mode; 0% DMSO, 100% 3 nM vasopressin; activation, % at 3 µM; Vasopressin V1a receptor (Homo sapiens), P37288;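 active means activation above the mean activation of all tested compounds plus 3 SD, per screening run, cut at about 20% in these data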;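 further: signal is peak over basal fluorescence ratio across a 100 second FLIPR read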
Target sequence (P37288 whole entry, looked up): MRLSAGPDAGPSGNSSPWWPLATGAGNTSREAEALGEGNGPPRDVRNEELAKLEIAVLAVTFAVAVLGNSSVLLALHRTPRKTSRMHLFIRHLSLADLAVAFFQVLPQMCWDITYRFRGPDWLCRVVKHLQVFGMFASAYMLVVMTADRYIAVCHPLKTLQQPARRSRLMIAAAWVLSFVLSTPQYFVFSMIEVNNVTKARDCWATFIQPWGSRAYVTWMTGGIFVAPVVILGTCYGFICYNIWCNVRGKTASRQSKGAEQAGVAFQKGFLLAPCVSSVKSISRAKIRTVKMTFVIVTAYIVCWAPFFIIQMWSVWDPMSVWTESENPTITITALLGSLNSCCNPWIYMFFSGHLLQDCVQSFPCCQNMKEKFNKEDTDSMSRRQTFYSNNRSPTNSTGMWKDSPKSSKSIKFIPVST
TAAR1 antag = human TAAR1 antagonists, primary screen, Fluo-8 calcium fluorescence, CHO RD-HGA16 cells; Trace amine-associated receptor 1 (Homo sapiens), Q96RJ0; antagonist; inhibition, % at 3 µM; actives 1.5% (n = 360,000);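 active means inhibition above a per-plate cutoff, the mean inhibition of test compounds on that plate plus 3 SD, cut at about 49% in these data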
Target sequence (Q96RJ0 whole entry, looked up): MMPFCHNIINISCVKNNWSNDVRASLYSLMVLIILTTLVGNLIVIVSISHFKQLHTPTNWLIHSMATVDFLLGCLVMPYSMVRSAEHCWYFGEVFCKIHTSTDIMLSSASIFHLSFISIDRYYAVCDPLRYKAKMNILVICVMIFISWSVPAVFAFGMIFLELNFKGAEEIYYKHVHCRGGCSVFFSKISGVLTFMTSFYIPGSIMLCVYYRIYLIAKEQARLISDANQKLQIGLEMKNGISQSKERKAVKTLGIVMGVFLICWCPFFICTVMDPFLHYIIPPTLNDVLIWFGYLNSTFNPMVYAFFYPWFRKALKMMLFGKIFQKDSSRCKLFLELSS
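Test system – hTAAR1-expressing CHO RD-HGA16 cells, Gα16-coupled · Also added – β-PEA at EC80 concentration, post-compound challenge · Compound – 3 µM, single point · Incubation – dye loading 75 min at 37 °C, then 30 min room temperature · Measured by – Fluo-8 intracellular calcium dye fluorescence, real-time kinetic reads · Benchmarks – vehicle and agonist controls · Replicates – singlicate, one well per test compound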
TAAR1 ag = human TAAR1 agonists, primary screen, Fluo-8 calcium fluorescence, CHO RD-HGA16 cells | vehicle wells 0%, saturating PEA agonist 100% | actives 0.99% (n = 360,000) | activation, % at 3 µM | Trace amine-associated receptor 1 (Homo sapiens), Q96RJ0;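 active means activation above the mean activation of all test compounds in the run plus 3 SD, cut at about 38% in these data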
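Benchmarks: low control DMSO, high control PEA (EC100); System: CHO RD-HGA16 cells carrying human TAAR1 plus Gα16; Detection: Fluo-8 fluorescence, 5 s baseline then 140 s kinetic read; Schedule: 17-24 h plating, Fluo-8 75 min 37 °C, 30 min RT; Read-out basis: % activation from peak over basal fluorescence ratio, DMSO-to-PEA scaled.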
TAAR1 ag conf = human TAAR1 agonists, retest of hits, confirmation, Fluo-8 calcium fluorescence, CHO RD-HGA16 cells; shares compounds with TAAR1 ag; scaled: DMSO 0%, maximal phenethylamine 100%; activation, % at 3 µM; actives 82% (n = 2,400); AID 651783, 2012;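 active means activation above a cutoff set at the run's mean compound activation plus 3 SD, cut at about 39% in these data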
Ga16 nonsel ag = nonselective calcium mobilization agonists, CHO-Ga16 cells, counter-screen for hTAAR1 agonist project, cell-based, fluorescence, CHO-Ga16 parental line. AID 651787, 2012. Fluo-8 calcium fluorescence; normalized to maximal ATP response, DMSO zero. shares compounds with TAAR1 ag. actives 50% (n = 2,400). activation, % at 3 µM;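 active means activation above the run cutoff, the mean activation over all tested wells plus 3 SD, cut at about 12% in these data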
TAAR1 desensitize = TAAR1 desensitization by agonist hits, confirmation, counter-screen for TAAR1 agonist project, cell-based, fluorescence, tachyphylaxis | actives 46% (n = 2,400) | CHO RD-HGA16 hTAAR1, Fluo-8 calcium, beta-PEA response inhibition | AID 651951, 2012 | inhibition, % at 3 µM | shares compounds with TAAR1 ag;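 active means inhibition above the run cutoff, the mean inhibition of all test compounds plus 3 SD, cut at about 49% in these data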;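 further: beta-PEA stimulus applied at its EC80; loss of beta-PEA calcium signal after compound pretreatment read as receptor desensitization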
Ga16 antag count = inhibition of ATP-evoked calcium response in CHO-Ga16 cells, counter-screen for TAAR1 agonist project, cell-based, fluorescence. actives 39% (n = 2,400). inhibition, % at 3 µM. shares compounds with TAAR1 ag. CHO-Ga16 ATP-induced calcium, Fluo-8 fluorescence;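 active means inhibition above the plate's mean compound inhibition plus 3 SD, computed per plate, cut at about 22% in these data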
Each line names hits and unclear results; the compound was inactive in the other large screens (follow-up assays come after a bar, where shown).

CN(C)c1ccc(-c2csc(C(O)c3ccccc3)n2)cc1 (configuration not stated)	none (no result: OXTR ag, OXTR potentiate, V1R ag counter)
COc1cccc(C(=O)CC(=O)C(=O)Nc2cc(OC)c(OC)c(OC)c2)c1	none (no result: TAAR1 antag, TAAR1 ag)
COc1ccc(N2CCN(C(=O)C(=O)c3cc(OC)c(OC)c(OC)c3)CC2)cc1	none (no result: OXTR ag, OXTR potentiate, V1R ag counter)
COC(=O)[C@]12C[C@H](CC(=O)N3CCC(c4ccccc4)CC3)C(=O)N(Cc3ccccc3)C1=C[C@H](C(C)C)O[C@@H]2C1CC1	none (no result: OXTR ag, OXTR potentiate, V1R ag counter)
CCN(CC)S(=O)(=O)c1ccc(/C=C/C(=O)OCC(=O)Nc2cccc3ccccc23)cc1	none
CN=c1scc(-c2cccs2)n1/N=C/c1ccc(O)c(O)c1O	TAAR1 ag 45 | TAAR1 ag conf 56 | Ga16 nonsel ag 21 | TAAR1 desensitize inactive | Ga16 antag count inactive
COc1ccc(OCC(=O)NNC(=S)NC(=O)C2CCCCC2)cc1	TAAR1 ag 65 | TAAR1 ag conf 78 | Ga16 nonsel ag 51 | TAAR1 desensitize inactive | Ga16 antag count 36
O=S(=O)(NC1=NCCC1)c1cccc(NC(=S)NCCc2ccccc2)c1	TAAR1 ag 62 | TAAR1 ag conf inactive | Ga16 nonsel ag inactive | TAAR1 desensitize inactive | Ga16 antag count inactive
COc1ccc(C(=O)NNC(=S)NC(=O)c2ccc(Cl)cc2)cc1	OXTR ag 71, V1R ag counter 76, TAAR1 antag 106, TAAR1 ag 176 | TAAR1 ag conf 141 | Ga16 nonsel ag 117 | TAAR1 desensitize 102 | Ga16 antag count 86
Cn1cc(CN2CCC(C(=O)NC(c3ccc(F)cc3)c3ccc4ccccc4n3)CC2)c2ccccc21 (configuration not stated)	TAAR1 antag 52, TAAR1 ag 53 (no result: OXTR ag, OXTR potentiate, V1R ag counter) | TAAR1 ag conf inactive | Ga16 nonsel ag 32 | TAAR1 desensitize 104 | Ga16 antag count 52
COc1ccc(C(=O)NC(=S)NNC(=O)c2ccc(C)cc2)cc1	OXTR ag 82, V1R ag counter 108, TAAR1 antag 106, TAAR1 ag 170 | TAAR1 ag conf 157 | Ga16 nonsel ag 124 | TAAR1 desensitize 105 | Ga16 antag count 70
COc1ccc2[nH]c3c(c2c1)CCN1C(=O)C(CC(=O)NC(C)(C)C)C[C@H](C(=O)N2CCCCC2)[C@@]31CCc1ccccc1 (some centres not stated)	none (no result: OXTR ag, OXTR potentiate, V1R ag counter)
CCN1C(=O)/C(=C/c2ccc(OCc3ccc(C(=O)O)cc3)c(Cl)c2)NC1=S	TAAR1 antag 96, TAAR1 ag 100 | TAAR1 ag conf inactive | Ga16 nonsel ag 36 | TAAR1 desensitize 76 | Ga16 antag count 68
Fc1cccc(CCN2CCNC[C@@H]2c2ccccc2)c1	none
N#Cc1ccc2sn(-c3ccccc3)c(=O)c2c1	none (no result: OXTR ag, OXTR potentiate, V1R ag counter)
COc1ccc(C(=O)NC(=S)NNC(=O)c2cccnc2)cc1	none
NC(N)=N/N=C/c1ccc(Br)cc1	TAAR1 ag 58 | TAAR1 ag conf 80 | Ga16 nonsel ag inactive | TAAR1 desensitize inactive | Ga16 antag count inactive
Clc1ccc(Cn2ncc3c(N4CCCCC4)ncnc32)cc1	TAAR1 antag 52, TAAR1 ag 48 | TAAR1 ag conf 45 | Ga16 nonsel ag 24 | TAAR1 desensitize inactive | Ga16 antag count 24
c1ccc(-c2nc3cccnc3nc2-c2ccccc2)cc1	none
Cc1ccc(NCC2(N=Cc3ccccc3)OC(CO)C(O)C2O)cc1 (configuration not stated)	none (no result: OXTR ag, OXTR potentiate, V1R ag counter)
COc1cccc(-c2c(C(=O)N/N=C/c3ccc(C)s3)nnn2-c2nonc2N)c1	TAAR1 ag 65 | TAAR1 ag conf 87 | Ga16 nonsel ag 44 | TAAR1 desensitize inactive | Ga16 antag count inactive
COc1ccc(CN2CCNC(=O)C2CC(=O)NC2Cc3ccccc3C2)c(OC)c1 (configuration not stated)	TAAR1 ag 46 | TAAR1 ag conf 54 | Ga16 nonsel ag inactive | TAAR1 desensitize inactive | Ga16 antag count inactive
CC(c1ccccc1C(O)(c1ccccc1)c1ccccc1)N(C)C (configuration not stated)	OXTR ag 43, V1R ag counter 48, TAAR1 antag 74, TAAR1 ag 114 | TAAR1 ag conf 113 | Ga16 nonsel ag 70 | TAAR1 desensitize 98 | Ga16 antag count 63
O=C(CCNC(=O)c1ccco1)NNC(=O)c1ccc(Br)cc1	none (no result: OXTR ag, OXTR potentiate, V1R ag counter)
COc1ccc(Cl)cc1S(=O)(=O)N(C)CC(=O)NCc1ccccn1	none
CC/C=C\C/C=C\C/C=C\CCCCCCCC(=O)O	none
O=C1N[C@@H](Cc2c[nH]c3ccccc23)COC(=O)[C@H](Cc2ccc(F)cc2)C/C=C\C[C@@H]1CC(=O)N(CCO)Cc1ccccc1	none
Cc1cccc(-c2cc(C(=O)Nc3ccc4c(c3)OCCO4)c3ccccc3n2)c1	none
Nc1ccc2c3c(cccc13)C(=O)N(c1ccccc1)C2=O	TAAR1 antag 85, TAAR1 ag 403 (no result: OXTR ag, OXTR potentiate, V1R ag counter) | TAAR1 ag conf 176 | Ga16 nonsel ag 147 | TAAR1 desensitize 53 | Ga16 antag count 50
CCCCOC(=O)NS(=O)(=O)c1sc(CC(C)C)cc1-c1ccc(Cn2c(CC)nc3c(C)cc(C)nc32)cc1	none (no result: TAAR1 antag, TAAR1 ag)
COC(=O)[C@]12C[C@H](CC(=O)NCc3cccs3)C(=O)N(CCC3=CCCCC3)C1=C[C@H](C(C)(C)C)O[C@@H]2C	none (no result: OXTR ag, OXTR potentiate, V1R ag counter)
O=C(CN1CCc2ccccc2C1)c1cccs1	TAAR1 ag 75 | TAAR1 ag conf 86 | Ga16 nonsel ag inactive | TAAR1 desensitize inactive | Ga16 antag count inactive
S=C1NCN(CCc2ccccc2)CN1Cc1ccccc1	none
S=C1NCN(CCc2ccccc2)CN1	TAAR1 ag 87 | TAAR1 ag conf 101 | Ga16 nonsel ag 22 | TAAR1 desensitize inactive | Ga16 antag count inactive
Cc1cc(NC(=O)CCC(=O)N(c2ccccc2C)C(C(=O)NC2CCCC2)c2ccccc2)no1 (configuration not stated)	none
COc1ccc(NC(=O)c2cc(-c3ccco3)nc3ccccc23)cc1S(=O)(=O)N1CCOCC1	none
